The target in data set [1] is T1, Serine racemase (Mus musculus) (UniProt Q9QZX7).
T1 sequence (whole entry): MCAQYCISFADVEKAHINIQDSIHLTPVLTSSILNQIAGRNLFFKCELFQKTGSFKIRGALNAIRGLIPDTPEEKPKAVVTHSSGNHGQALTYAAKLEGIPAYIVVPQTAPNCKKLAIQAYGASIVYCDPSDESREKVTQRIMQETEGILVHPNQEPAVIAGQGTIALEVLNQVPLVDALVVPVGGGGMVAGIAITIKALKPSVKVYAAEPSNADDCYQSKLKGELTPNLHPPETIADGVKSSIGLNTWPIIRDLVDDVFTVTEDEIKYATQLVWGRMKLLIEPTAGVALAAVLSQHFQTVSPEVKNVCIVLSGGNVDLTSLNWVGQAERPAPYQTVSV
In words: Inhibition of mouse recombinant serine racemase expressed in Escherichia coli MC1061 assessed as formation of D-serine at 5 mM after 30 mins by HPLC analysis. The procedure, abridged:
(§1)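 Mouse SR (E. coli MC1061, arabinose-induced, three-step chromatography, ~90% pure) incubated in pH 8.0 buffer with 10 μM PLP, 1 mM ATP, 1 mM MgCl2, 5 mM DTT. Screening used 5 mM L-serine and 5 mM test compound; IC50 runs varied inhibitor at 5 mM L-serine. 30 min at 37 C, stopped with 0.3 M HClO4; D-serine quantified by HPLC. Duplicate or triplicate runs.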

A short description of data set [2]: Binding affinity to pyridoxal-5'-phosphate assessed as formation of PLP-aldoxime at 5 mM after 1 hr by UV/vis spectroscopy. The procedure, abridged:
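PLP and compound solutions in 100 mM phosphate buffer pH 8.0 mixed 1:1, giving 300 μM PLP and 5 mM compound final. Incubated 1 h at room temperature, then absorbance scanned from 310 to 500 nm.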

A short description of data set [3]: Binding affinity to pyridoxal-5'-phosphate assessed as formation of syn- and anti-PLP-aldoxime by NMR spectroscopy. The method, boiled down: (§2)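 Compound and PLP solutions prepared in 100 mM phosphate buffer in D2O, pD held near 8.0; chemical shifts followed by NMR after mixing.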
The nature of data set [4]: Binding affinity to pyridoxal-5'-phosphate assessed as formation of PLP-aldoxime by ESI-MS analysis. The method, boiled down:
(§3)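 Compound weighed into PLP stock at about 1:1 molar ratio with PLP, with or without 200 mM ammonium sulfate pH 8.0. Mixture diluted 40- to 100-fold in water and analysed by ESI-MS in negative ion mode.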

In data set [5] the target is T2, Serine racemase (Mus musculus, UniProt Q9QZX7).
T2 sequence (Q9QZX7 whole entry): T1 sequence (whole entry)
In words: Inhibition of mouse recombinant serine racemase transfected in bacterial expression system.

Data set [6] can be described thus: Binding affinity to pyridoxal-5'-phosphate assessed as formation of PLP-aldimine at active site by ESI-MS analysis. The method, boiled down:
as §3

The nature of data set [7]: Binding affinity to 30 mM pyridoxal-5'-phosphate assessed as formation of PLP-aldimine by ESI-MS analysis.
A short description of data set [8]: Inhibition of broad-range bacterial transaminase assessed as formation of L-glutamic acid at 5 mM in phosphate buffer of pH 8 treated for 15 to 20 mins before addition of substrate by HPLC analysis in presence of 10 uM PLP. The procedure, abridged: (§4)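 Enzyme in 50 mM phosphate buffer pH 8.0 with 10 μM PLP, preincubated with 5 mM inhibitor at room temperature for 15-20 min. Substrate added near KM: alanine racemase 5 mM D-alanine (L-alanine formed); SDH 50 mM L-serine (SDH partially purified, ~50%, from E. coli BL21-RIL); transaminase 5 mM L-aspartic acid plus 5 mM α-ketoglutarate. Products analysed by HPLC.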

A short description of data set [9]: Chemical stability assessed as hydrolysis-associated hydroxylamine formation at 0.5 mM after 1 hr in phosphate buffer of pH 7.4. It counts as physicochemical. The settings on record: pH 7.4, 1 h, 500 µM. The procedure, abridged: (§5)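 Compound at 0.5 mM or 0.05 mM, diluted from fresh 10 mM stocks, held in 100 mM phosphate buffer pH 8.0 or 7.4 at room temperature for 0, 30 or 60 min. Picrylsulfonic acid then added; released hydroxylamine read as absorbance at 494 nm 15 min later.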

Data set [10] in a line: Chemical stability assessed as hydrolysis-associated hydroxylamine formation at 0.5 mM after 1 hr in phosphate buffer of pH 8. It counts as physicochemical. The settings on record: pH 8, 1 h, 500 µM. The procedure, abridged:
as §5

In data set [11] the target is T3, L-serine dehydratase/L-threonine deaminase (Rattus norvegicus) (UniProt P09367).
T3 sequence (whole entry): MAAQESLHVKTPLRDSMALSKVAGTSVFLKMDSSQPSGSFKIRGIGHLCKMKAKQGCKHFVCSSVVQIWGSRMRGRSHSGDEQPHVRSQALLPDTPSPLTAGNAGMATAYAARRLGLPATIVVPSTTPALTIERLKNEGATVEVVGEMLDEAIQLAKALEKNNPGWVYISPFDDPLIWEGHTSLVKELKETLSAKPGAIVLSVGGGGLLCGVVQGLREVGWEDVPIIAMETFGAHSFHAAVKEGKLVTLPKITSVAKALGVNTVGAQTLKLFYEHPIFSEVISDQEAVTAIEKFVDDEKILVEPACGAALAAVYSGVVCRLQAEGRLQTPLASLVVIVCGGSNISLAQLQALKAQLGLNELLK
In words: Inhibition of rat SDH expressed in Escherichia coli BL21-RIL assessed as formation of pyruvate at 5 mM in phosphate buffer of pH 8 treated for 15 to 20 mins before addition of substrate by HPLC analysis in presence of 10 uM PLP. The method, boiled down: as §4

The nature of data set [12]: Binding affinity to pyridoxal-5'-phosphate assessed as compound remaining after 12 days by NMR spectroscopy. The procedure, abridged:
as §2

Data set [13] addresses T1, Serine racemase (Mus musculus). In words: Inhibition of mouse recombinant serine racemase expressed in Escherichia coli MC1061 assessed as formation of D-serine at 5 mM in phosphate buffer of pH 8 treated for 15 to 20 mins before addition of substrate by HPLC analysis in presence of 10 uM PLP.
In data set [14] the target is T4, Serine racemase (Homo sapiens) (UniProt Q9GZT4).
T4 sequence (whole entry): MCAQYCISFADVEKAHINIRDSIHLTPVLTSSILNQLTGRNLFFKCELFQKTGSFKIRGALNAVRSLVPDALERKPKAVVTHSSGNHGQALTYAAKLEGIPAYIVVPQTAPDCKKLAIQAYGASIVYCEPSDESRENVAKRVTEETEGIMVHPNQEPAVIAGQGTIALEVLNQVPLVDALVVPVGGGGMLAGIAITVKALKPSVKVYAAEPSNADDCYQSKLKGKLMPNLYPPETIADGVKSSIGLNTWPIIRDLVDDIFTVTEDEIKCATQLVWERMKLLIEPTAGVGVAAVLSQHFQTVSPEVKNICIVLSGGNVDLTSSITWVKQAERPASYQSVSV
In words: Inhibition of human recombinant serine racemase assessed as formation of D-serine at 5 mM in phosphate buffer of pH 8 treated for 15 to 20 mins before addition of substrate by HPLC analysis in presence of 10 uM PLP. The procedure, abridged: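 Recombinant human SR assayed as for mouse SR: pH 8.0 buffer with 10 μM PLP, 1 mM ATP, 1 mM MgCl2, 5 mM DTT, 5 mM L-serine and 5 mM compound. Incubated 30 min at 37 C, stopped with HClO4; D-serine measured by HPLC.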

In data set [15] the target is T5, Alanine racemase (Geobacillus stearothermophilus) (UniProt P10724).
T5 sequence (whole entry): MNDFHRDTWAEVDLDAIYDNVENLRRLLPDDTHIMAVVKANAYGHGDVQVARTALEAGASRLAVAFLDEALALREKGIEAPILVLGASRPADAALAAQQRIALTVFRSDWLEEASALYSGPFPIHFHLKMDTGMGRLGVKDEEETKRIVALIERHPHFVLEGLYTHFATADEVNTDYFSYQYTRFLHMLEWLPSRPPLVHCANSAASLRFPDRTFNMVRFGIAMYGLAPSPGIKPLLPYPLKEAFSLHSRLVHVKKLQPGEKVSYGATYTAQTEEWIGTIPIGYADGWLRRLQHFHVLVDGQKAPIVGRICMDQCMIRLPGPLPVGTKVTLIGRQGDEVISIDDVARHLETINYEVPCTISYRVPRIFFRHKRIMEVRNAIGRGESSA
The experiment in a line: Inhibition of Bacillus stearothermophilus alanine racemase assessed as formation of L-alanine at 5 mM in phosphate buffer of pH 8 treated for 15 to 20 mins before addition of substrate by HPLC analysis in presence of 10 uM PLP. The method, boiled down: as §4

A short description of data set [16]: Binding affinity to pyridoxal-5'-phosphate assessed as formation of syn- and anti-PLP-aldoxime after 20 hrs by NMR spectroscopy. The method, boiled down:
as §2

Data set [17] can be described thus: Chemical stability assessed as hydrolysis-associated hydroxylamine formation at 0.05 mM after 1 hr in phosphate buffer of pH 8. It counts as physicochemical. The settings on record: pH 8, 1 h, 50 µM. The procedure, abridged: as §5
In data set [18] the target is T2, Serine racemase. In words: Inhibition of mouse recombinant serine racemase expressed in Escherichia coli MC1061 assessed as formation of D-serine after 30 mins by HPLC analysis. The method, boiled down:
as §1

Data set [19] can be described thus: Chemical stability assessed as hydrolysis-associated hydroxylamine formation at 0.05 mM after 1 hr in phosphate buffer of pH 7.4. It counts as physicochemical. The settings on record: pH 7.4, 1 h, 50 µM. The procedure, abridged: as §5
Data set [20] addresses T1, Serine racemase (Mus musculus). The experiment in a line: Inhibition of mouse recombinant serine racemase expressed in Escherichia coli MC1061 assessed as formation of D-serine after 30 mins by Linewaver-burk and Eadie-Hofstee plot analysis. The procedure, abridged: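 Mouse SR racemization at varied L-serine and inhibitor concentrations, pH 8.0, 10 μM PLP, 30 min at 37 C. End-point HPLC measured D-serine peak area relative to a glycine internal standard, in triplicate. Global nonlinear fit followed by linear transformation.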

Data set [21] has the same target. The experiment in a line: Inhibition of mouse recombinant serine racemase expressed in Escherichia coli MC1061 assessed as formation of D-serine at 5 mM treated for 15 to 20 mins before addition of substrate by HPLC analysis in presence of increasing concentration of PLP.
The target in data set [22] is T4, Serine racemase (Homo sapiens). The experiment in a line: Inhibition of human recombinant serine racemase assessed as formation of D-serine at 5 mM treated for 15 to 20 mins before addition of substrate by HPLC analysis in presence of increasing concentration of PLP.

Molecules are shown by their SMILES. Active and inactive are the calls of the source. No cut-off for these calls is given here.

Consider `O=C(NO)c1ccc([N+](=O)[O-])cc1`, for which, in data set [1], the inhibition result was “inactive”.
On to `CC(=O)NO`, for which the result in data set [2] and in data set [4] was inactive. The outcome in data set [3] was Active. Moreover, in [1], the inhibition result was “inactive”.
For orientation: Ki means the dissociation constant of the complex between target and ligand, obtained from inhibition or displacement. Regarding `N[C@@H](C(=O)O)[C@H](O)C(=O)O`, on Serine racemase [5], the Ki was determined as 43 µM.
With `NCC(=O)NO`, the inhibition result in data set [1] was “inactive”. For the same compound, in data set [6], the result was inactive. Further, in data set [7], the result was Active.
As for `O=C(NO)c1ccc(Cl)cc1`, the inhibition entry in [1] is “inactive”.
As to `NCC(=O)O`, the outcome in data set [7] was Active.
Regarding `O=C(NO)C(=O)NO`, the inhibition result in data set [8], in data set [11], in [13], in [14], in [15] and in [1] was “inactive” in each case. Besides, the outcome in data set [2], in data set [3] and in data set [4] was inactive. The Stability result in data set [9] and in data set [10] was “Stable” each time. The Activity in data set [12] stood at 20%.
Take `O=C(CCCCCCC(=O)NO)NO` [SUBEROHYDROXAMIC ACID]: the Stability result in data set [9] and in [10] was “Stable” in each case. Also, the result in data set [3], in data set [16] and in [4] was inactive. In addition, the inhibition entry in [1] was “inactive”.
For `O=C(O)CC(=O)O` [MALONIC ACID], at Serine racemase [5], the Ki amounted to 71 µM.
In the case of `N[C@@H](CO)C(=O)O`, in data set [7], the outcome was Active.
On to `Nc1ccc(C(=O)NO)cc1`, for which, in data set [1], the inhibition result was “inactive”.
On to `NC(CO)C(=O)NO` (centres undefined), for which, in [1], the inhibition entry is “inactive”. The result in [6] was inactive. Moreover, in [7], the outcome was Active.
In general, IC50 refers to the concentration at which inhibition is half-maximal. For the compound `O=C(CCCC(=O)NO)NO` [GLUTARODIHYDROXAMIC ACID], the result in [2], in [16] and in data set [4] was Active. Further, the Stability entry in data set [17] and in data set [19] was “Unstable” throughout. At Serine racemase [18], the IC50 amounted to 170 µM.
`CC(O)C(N)C(=O)NO` (centres undefined): the inhibition result in [1] is “inactive”. For the same compound, the outcome in [6] was inactive. Further, in data set [7], the outcome was Active.
In the case of `O=C(CCCCC(=O)NO)NO`, the outcome in data set [2], in data set [3], in [16] and in data set [4] was inactive. The Stability result in [9] and in [10] was “Stable” throughout. Besides, the inhibition result in data set [1] was “inactive”.
As for `O=C(CCC(=O)NO)NO` [SUCCINODIHYDROXAMIC ACID], the result in [2], in [3] and in data set [4] was Active. Moreover, the Stability entry in [17] and in data set [19] was “Unstable” throughout. In addition, the inhibition result in data set [13] was “Active”. For the same compound, the Ki in [20] turned out to be 3.6 µM. For the same compound, the inhibition entry in data set [21] and in [22] was “inactive” throughout. The IC50 at Serine racemase [18] turned out to be 90 µM.
With `O=C(CCCCCCC(=O)Nc1ccccc1)NO`, the result in data set [2] was inactive. Also, in data set [3], the outcome was Active. In data set [1], the inhibition result is “inactive”.

The record behind these values is ChEMBL document CHEMBL1156073, “Hydroxamic acids as a novel family of serine racemase inhibitors: mechanistic analysis reveals different modes of interaction with the pyridoxal-5'-phosphate cofactor” (J Med Chem, 2009).
